According to ChEMBL document CHEMBL4371017, “Discovery and optimization of pyrazole amides as antagonists of CCR1” (Bioorg Med Chem Lett, 2019):
pIC50: −log10 of the molar value.

Target: T1, C-C chemokine receptor type 1 (Homo sapiens, UniProt P32246)
T1 sequence (P32246 whole entry): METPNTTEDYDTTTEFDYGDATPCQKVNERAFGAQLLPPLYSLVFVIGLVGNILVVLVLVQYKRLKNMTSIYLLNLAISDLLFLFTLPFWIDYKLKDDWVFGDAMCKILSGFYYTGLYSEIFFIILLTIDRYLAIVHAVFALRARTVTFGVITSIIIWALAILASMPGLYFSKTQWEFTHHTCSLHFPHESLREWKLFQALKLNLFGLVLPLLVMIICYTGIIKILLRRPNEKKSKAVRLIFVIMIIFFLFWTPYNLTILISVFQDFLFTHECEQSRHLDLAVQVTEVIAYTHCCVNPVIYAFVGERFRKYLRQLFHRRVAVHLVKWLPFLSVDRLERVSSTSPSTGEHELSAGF
Assay: Antagonist activity at recombinant CCR1 (unknown origin) expressed in non-adherent cells co-expressing Galpha16 assessed as inhibition of MIP-1 alpha-induced calcium flux by Fluo-4 NW or Calcium 4 dye based FLIPR TETRA assay
Format: functional, cell-based
Details: not given
Procedure, shortened: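 The cells stably co-express CCR1 and Gα16 and were loaded with dye for 1 h at room temperature with probenecid (Method A: Fluo-4 NW; Method B: Calcium 4), then plated at 20,000 cells/well. Compounds were tested at 10 doses from a 3,000 nM top (A 3-fold steps, B 4-fold), in 1% DMSO and HBSS/20 mM HEPES pH 7.4. Preincubation was 1 h at room temperature in the dark (A) or 30 min at 37°C then 30 min at room temperature (B). MIP-1α was added at EC80 and the calcium flux recorded.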

| Compound | pIC50 |
| --- | --- |
| Cc1c(C(=O)NCc2cccc(C(F)(F)F)c2)cnn1-c1ccccc1 | < 5.52 |
| Cc1c(C(=O)NCc2cccc(C(F)(F)F)c2)cnn1-c1ccc(F)cc1 | 6.10 |
| O=C(NCc1cccc(C(F)(F)F)c1)c1cnn(-c2ccc(Cl)cc2)c1CO | 5.92 |
| Cn1cc(C(=O)NCc2cccc(C(F)(F)F)c2)nc1-c1ccc(Cl)cc1 | < 5.52 |
| Cc1c(C(=O)NCc2ccncc2)cnn1-c1ccc(Cl)cc1 | < 5.52 |
| Cc1c(C(=O)N[C@@H](C)c2cccc(C(F)(F)F)c2F)cnn1-c1ccc(Cl)cc1 | 7.55 |
| Cc1c(C(=O)NCc2ccc(S(C)(=O)=O)cc2)cnn1-c1ccc(Cl)cc1 | 5.77 |
| Cc1nc(C(=O)NCc2cccc(C(F)(F)F)c2)nn1-c1ccc(Cl)cc1 | < 5.52 |
| Cc1c(C(=O)NCc2cccc(N)c2)cnn1-c1ccc(Cl)cc1 | < 5.52 |
| Cc1c(C(=O)NCc2cccc(O)c2)cnn1-c1ccc(Cl)cc1 | < 5.52 |
| Cc1c(C(=O)NCc2cccc(C(F)(F)F)c2)cnn1-c1ccc([N+](=O)[O-])cc1 | 6.02 |
| O=C(NCc1cccc(C(F)(F)F)c1)c1cnn(-c2ccc(Cl)c(Cl)c2)c1 | < 5.52 |
| Cc1c(C(=O)NCc2cccc(C(F)(F)F)c2)cnn1-c1cccc(Cl)c1 | < 5.52 |
| Cc1cc(C(=O)NCc2cccc(C(F)(F)F)c2)c(C)n1-c1ccc(Cl)cc1 | 6.46 |
| Cn1c(C(=O)NCc2cccc(C(F)(F)F)c2)cnc1-c1ccc(Cl)cc1 | < 5.52 |
| Cc1c(C(=O)NCc2ccccn2)cnn1-c1ccc(Cl)cc1 | < 5.52 |
| CC[C@H](NC(=O)c1cnn(-c2ccc(Cl)cc2)c1C)c1cccc(C(F)(F)F)c1F | 7.89 |
| O=C(NCc1cccc(C(F)(F)F)c1)c1cnn(-c2ccc(Cl)cc2)c1C(F)(F)F | < 5.52 |
| CC(C)(O)c1ccc2c(c1)/C(=C\CCN1CC[C@](O)(c3ccc(Cl)cc3)C(C)(C)C1)c1cccnc1CO2 | 9.10 |
| CCC[C@H](NC(=O)c1cnn(-c2ccc(Cl)cc2)c1C)c1cccc(C(F)(F)F)c1F | 8.00 |
| Cc1nc(-c2ccc(Cl)cc2)sc1C(=O)NCc1cccc(C(F)(F)F)c1 | < 5.52 |

| Compound | pIC50 |
| --- | --- |
| Cc1c(C(=O)NCc2cccnc2)cnn1-c1ccc(Cl)cc1 | < 5.52 |
| Cc1cc(-c2ccc(Cl)cc2)sc1C(=O)NCc1cccc(C(F)(F)F)c1 | 5.72 |
| Cc1nn(-c2ccc(Cl)c(Cl)c2)c(C)c1C(=O)NCc1cccc(C(F)(F)F)c1 | < 5.52 |
| CNS(=O)(=O)c1ccc(CNC(=O)c2cnn(-c3ccc(Cl)cc3)c2C)cc1 | 6.38 |
| Cc1c(C(=O)NCc2cccc(C(F)(F)F)c2)cnn1-c1cccc(C(F)(F)F)c1 | < 5.52 |
| Cc1c(C(=O)NCc2ccccc2S(C)(=O)=O)cnn1-c1ccc(Cl)cc1 | < 5.52 |
| Cc1c(C(=O)NCc2cccc(S(C)(=O)=O)c2)cnn1-c1ccc(Cl)cc1 | 5.68 |
| CN(C)c1c(C(=O)NCc2cccc(C(F)(F)F)c2)cnn1-c1ccc(Cl)cc1 | < 5.52 |
| COCc1c(C(=O)NCc2cccc(C(F)(F)F)c2)cnn1-c1ccc(Cl)cc1 | < 5.52 |
| Cc1c(C(=O)NCc2cccc(C(N)=O)c2)cnn1-c1ccc(Cl)cc1 | < 5.52 |
| Cc1c(C(=O)NCc2cccc(C(F)(F)F)c2)cnn1-c1ccc(Cl)c(Cl)c1 | 6.30 |
| Cc1cccc(-n2ncc(C(=O)NCc3cccc(C(F)(F)F)c3)c2C)c1 | < 5.52 |
| CCCC(NC(=O)c1cnn(-c2ccc(Cl)cc2)c1C)c1ccc(S(C)(=O)=O)nc1 (stereo not drawn) | 7.33 |
| Nc1c(C(=O)NCc2cccc(C(F)(F)F)c2)cnn1-c1ccc(Cl)cc1 | < 5.52 |
| Cc1c(C(=O)NCc2cccc(C(F)(F)F)c2)cnn1Cc1ccccc1 | < 5.52 |
| Cc1c(C(=O)NCc2ccc(S(C)(=O)=O)nc2)cnn1-c1ccc(Cl)c(Cl)c1 | < 5.52 |
| COc1cc(N2CCN(C(=O)Cn3nc(-c4ncc[nH]4)c4cccnc43)CC2)ccc1Cl [CCX354] | 8.70 |
| CC(C)[C@@H](NC(=O)NCC(C)(C)O)C(=O)N1CC[C@](O)(c2ccc(Cl)cc2)C(C)(C)C1 [BMS-817399] | 8.52 |
| Cc1c(C(=O)NCc2cccc(C(F)(F)F)c2)cnn1-c1ccccc1Cl | < 5.52 |
| Cc1c(C(=O)NCc2cccc(C(F)(F)F)c2)cnn1-c1ccc(Cl)cc1 | 6.22 |
| Cc1c(C(=O)NCc2cccc(C(F)(F)F)c2)nnn1-c1ccc(Cl)cc1 | 5.62 |

Test system: not listed separately
Assay: Aqueous solubility of the compound
Format: physicochemical
Details: water

| Compound | solubility [µg/mL] |
| --- | --- |
| Cc1c(C(=O)NCc2cccc(C(F)(F)F)c2)cnn1-c1ccc(Cl)c(Cl)c1 | < 1 |
